Laboratory results published in ChEMBL document CHEMBL1122336, “Aromatic amidines: comparison of their ability to block respiratory syncytial virus induced cell fusion and to inhibit plasmin, urokinase, thrombin, and trypsin” (J Med Chem, 1983).

Tests used:
[1] = target: T1, Urokinase-type plasminogen activator (Homo sapiens, UniProt P00749); test: Inhibition constant against Urokinase
Plasminogen = Plasminogen (Homo sapiens, UniProt P00747); test: Inhibition constant against human plasminogen
Procedure, shortened: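 Amidase assay with plasmin on N-benzoyl-DL-arginine p-nitroanilide (BAPNA), run at pH 7.6 and 37 °C. Ki was derived from a Dixon plot of reciprocal initial velocities against inhibitor concentrations at two substrate levels.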

Serine protease 1 = target: T2, Serine protease 1 (Bos taurus, UniProt P00760); test: Inhibition constant against bovine trypsin
T2 sequence (P00760 whole entry): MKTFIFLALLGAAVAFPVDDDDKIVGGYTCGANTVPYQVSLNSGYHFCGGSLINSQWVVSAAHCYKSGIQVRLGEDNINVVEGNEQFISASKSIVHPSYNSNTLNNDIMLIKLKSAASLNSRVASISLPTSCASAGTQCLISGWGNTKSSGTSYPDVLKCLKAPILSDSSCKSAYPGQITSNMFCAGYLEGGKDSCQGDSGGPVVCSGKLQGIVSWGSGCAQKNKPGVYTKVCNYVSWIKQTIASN

Prothrombin = Prothrombin (Bos taurus, UniProt P00735); test: Inhibition constant against bovine thrombin
HEp-2 [2] = test: Minimum concentration required for the complete blockage of virus induced cell […]; cytotoxic at 100 uM; format: functional, cell-based; conditions: Homo sapiens
HEp-2 [3] = test: Minimum concentration required for the complete blockage of virus induced cell […]; NB means no blockage of cell fusion at the highest concentration where there is cytotoxicity at 100 uM; format: functional, cell-based; conditions: Homo sapiens
HEp-2 [4] = test: Minimum concentration required for the complete blockage of virus induced cell […]; NB means no blockage of cell fusion at the highest concentration where there is cytotoxicity at 10 uM; format: functional, cell-based; conditions: Homo sapiens
[5] = target: T1, Urokinase-type plasminogen activator; test: Inhibition constant against Urokinase; nonlinear kinetics
Procedure, shortened: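 Amidase assay with urokinase on the substrate L-pyroglutamylglycyl-L-arginine p-nitroanilide (S-2444), run at pH 8.1 and 37 °C. Ki was read from a Dixon plot: the reciprocal of initial velocity was plotted against inhibitor concentration at two substrate concentrations.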

HEp-2 [6] = test: Minimum concentration required for the complete blockage of virus induced cell division.; format: functional, cell-based; conditions: Homo sapiens
Procedure, shortened: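 HEp-2 cells (MEM + 10% FBS, passages 370–376, mycoplasma-free) seeded to ~10^6 cells/well at 72 h; RS virus A2 strain adsorbed at 0.1 MOI for 2 h at 36 °C. Wells rinsed, then given inhibitor at 100, 10, 1.0, 0.5 or 0.1 in MEM with 2% FBS and 1% Me2SO. Fusion blockage and toxicity scored at 72 h.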

Chain of Plasminogen (P00747 97-580 limits assumed): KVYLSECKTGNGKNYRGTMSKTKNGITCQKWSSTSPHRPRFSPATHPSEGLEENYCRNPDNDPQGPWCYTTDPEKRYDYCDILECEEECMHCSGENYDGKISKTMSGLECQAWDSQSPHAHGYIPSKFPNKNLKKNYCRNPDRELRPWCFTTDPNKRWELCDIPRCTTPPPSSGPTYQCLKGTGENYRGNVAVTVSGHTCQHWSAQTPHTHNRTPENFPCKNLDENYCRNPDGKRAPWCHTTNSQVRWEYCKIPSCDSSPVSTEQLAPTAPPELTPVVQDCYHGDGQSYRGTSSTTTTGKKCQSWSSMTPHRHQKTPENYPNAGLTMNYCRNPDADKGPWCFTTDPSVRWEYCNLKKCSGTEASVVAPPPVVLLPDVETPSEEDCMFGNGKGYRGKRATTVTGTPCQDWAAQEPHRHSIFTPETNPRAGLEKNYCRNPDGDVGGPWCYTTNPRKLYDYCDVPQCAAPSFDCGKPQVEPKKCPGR
Chain of Plasminogen (P00747 581-810 limits assumed): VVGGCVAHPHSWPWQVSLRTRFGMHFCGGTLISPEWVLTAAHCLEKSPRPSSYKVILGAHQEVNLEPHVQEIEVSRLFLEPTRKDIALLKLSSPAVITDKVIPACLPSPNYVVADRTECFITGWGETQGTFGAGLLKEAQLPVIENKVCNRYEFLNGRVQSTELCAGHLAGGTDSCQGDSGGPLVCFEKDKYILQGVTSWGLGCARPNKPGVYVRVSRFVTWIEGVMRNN

Row | SMILES | Ki [1] [µM] | Ki (Plasminogen) [µM] | Ki (Serine protease 1) [µM] | Ki (Prothrombin) [µM] | Ki [5] | Concentration (HEp-2 [2]) [µM] | Concentration (HEp-2 [3]) | Concentration (HEp-2 [4]) | Concentration (HEp-2 [6]) [µM]
1 | N=C(N)c1ccc(OCCOc2ccc(-c3nc4cc(C(=N)N)ccc4[nH]3)cc2)cc1 | – | – | – | – | – | 10 | – | – | –
2 | CCn1ccc2cc(C(=N)N)ccc21 | 280 | > 400 | 137 | 42.8 | – | 10 | – | – | –
3 | CC(=O)c1c[nH]c2cc(C(=N)N)ccc12 | > 100 | > 1000 | > 1000 | 1890 | – | – | Cytotoxic | – | –
4 | N=C(N)c1ccc(Cn2ccc3cc([N+](=O)[O-])ccc32)cc1 | > 200 | > 400 | 3.44 | 164 | – | – | Cytotoxic | – | –
5 | N=C(N)c1ccc2c(C(=O)C(F)(F)F)c[nH]c2c1 | > 100 | > 1000 | > 1000 | 1510 | – | – | Cytotoxic | – | –
6 | Cn1ccc2cc(C(=N)N)ccc21 | 196 | > 1000 | 85.3 | 35.2 | – | – | – | – | –
7 | N=C(N)c1ccc2c(ccn2Cc2cccc(N)c2)c1 | – | 164 | 16.8 | 15.4 | – | – | Cytotoxic | – | –
8 | N=C(N)c1ccc2c(ccn2Cc2cccc([N+](=O)[O-])c2)c1 | – | > 100 | 7.77 | 6.39 | – | 10 | – | – | –
9 | N=C(N)c1ccc(Cn2ccc3cc(C(=N)N)ccc32)c(Cl)c1 | – | > 700 | 5.31 | 47.8 | – | 10 | – | – | –
10 | N=C(N)c1ccc(Cn2ccc3ccccc32)cc1 | – | 111 | – | 13.1 | – | 1 | – | – | –
11 | N=C(N)c1ccc2c(ccn2Cc2ccc([N+](=O)[O-])cc2N)c1 | 40 | 100 | 5.31 | 4.8 | – | 10 | – | – | –
12 | N=C(N)c1ccc2c(C(=O)c3ccccc3)c[nH]c2c1 | 267 | > 200 | > 100 | 176 | – | – | Cytotoxic | – | –
13 | N=C(N)c1ccc2[nH]c(Oc3ccc(-c4nc5cc(C(=N)N)ccc5[nH]4)cc3)nc2c1 | – | ~200 | 4.67 | 3.94 | nonlinear kinectics | – | Cytotoxic | – | –
14 | N=C(N)c1ccc(OCCCCOc2ccc(-c3nc4cc(C(=N)N)ccc4[nH]3)cc2)cc1 | – | – | – | – | – | – | – | Cytotoxic | –
15 | N=C(N)c1ccc(OCCCOc2ccc(-c3nc4cc(C(=N)N)ccc4[nH]3)cc2)cc1 | – | – | – | – | – | 10 | – | – | –
16 | N=C(N)c1ccc2nc(Cc3nc4ccc(C(=N)N)cc4[nH]3)[nH]c2c1 | – | 2.65 | – | – | – | – | – | – | 0.5
17 | N=C(N)c1ccc2c(ccn2Cc2ccccc2)c1 | 191 | 844 | 15.4 | 20.1 | – | – | Cytotoxic | – | –
18 | N=C(N)c1ccc2[nH]ccc2c1 | 131 | 112 | 29.1 | 7.68 | – | – | – | – | –

The remaining compounds from weak to strong by Ki (Plasminogen), led by results:

Row | Ki [1] [µM] | Ki (Plasminogen) [µM] | Ki (Serine protease 1) [µM] | Ki (Prothrombin) [µM] | Ki [5] | SMILES | Concentration (HEp-2 [2]) [µM] | Concentration (HEp-2 [3]) | Concentration (HEp-2 [4]) | Concentration (HEp-2 [6]) [µM]
19 | – | 65.6 | 8.29 | 22.4 | – | N=C(N)c1cccc(Cn2ccc3cc(C(=N)N)ccc32)c1 | 10 | – | – | –
20 | 40.3 | 61.5 | 15.3 | 55 | – | CCC(=O)c1cc2ccc(C(=N)N)cc2[nH]1 | – | Cytotoxic | – | –
21 | – | 60 | 3.18 | 24.8 | – | N=C(N)c1ccc(Cn2ccc3cc(C(=N)N)ccc32)cc1 | 10 | – | – | –
22 | 10.6 | 43 | 25.5 | > 1000 | – | N=C(N)c1ccc2c(C=O)c[nH]c2c1 | – | – | – | –
23 | 17.8 | 8.19 | – | – | – | N=C(N)c1ccc(OCCCOc2ccc(-c3nc4ccc(C(=N)N)cc4[nH]3)cc2)cc1 | – | – | – | –
24 | 4.47 | 8.18 | – | – | – | N=C(N)c1ccc(OCCCCOc2ccc(-c3nc4ccc(C(=N)N)cc4[nH]3)cc2)cc1 | – | – | – | –
25 | 12 | 3.9 | – | – | – | N=C(N)c1ccc(OCCOc2ccc(-c3nc4ccc(C(=N)N)cc4[nH]3)cc2)cc1 | – | – | – | –
26 | 8 | 3.83 | – | – | – | N=C(N)c1ccc(OCCCCCOc2ccc(-c3nc4cc(C(=N)N)ccc4[nH]3)cc2)cc1 | – | – | Cytotoxic | –
27 | 9.96 | 2.93 | 3.2 | 11.1 | – | N=C(N)c1ccc2c(ccn2CCCCn2ccc3cc(C(=N)N)ccc32)c1 | 10 | – | – | –
